BB579 growth dn – yeast BB579 growth reduction in restrictive medium; inhibition, % at 10 µM; hit rate 0.51% among 140,000; AID 804; S. cerevisiae BB579 growth, OD615, 48 h;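 active means inhibition above a set limit, 3 SD over the mean compound inhibition, cut at about 44% in these data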
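Material: Saccharomyces cerevisiae DeaD strain BB579, replicative lifespan model yeast; buffer or medium: CSMM-D restrictive synthetic medium containing dextrose (glucose); compound: 10 µM single dose, DMSO 0.25%; timing: 48 h compound exposure at 30 °C after 4 h preincubation; signal: turbidity as optical density at 615 nm; benchmarks: positive control amphotericin B 10 µg/mL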
Yeast life ext – yeast lifespan extension | S. cerevisiae growth with nicotinamide, OD615; deaD strain in restrictive glucose medium | inhibition of the nicotinamide effect, % at 10 µM | hit rate 0.68% among 130,000;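 active means inhibition above a set limit, placed 3 SD over the median of all compounds, cut at about 26% in these data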
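assay system = DeaD-strain S. cerevisiae | buffer or medium = restrictive glucose medium | reagent = 1.5 mM nicotinamide | compound = 10 µM single point, 0.25% DMSO | incubation = 48 h compound exposure at 30 °C, humidified | signal = OD615 measurement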
Cl transport mod – modulators of human KCC2 chloride dependent transport. AID 1456. Q9H2X9. hit rate 2.2% among 190,000. KCC2 cells, thallium flux FluoZin-2 fluorescence. B-score of Tl+ flux slope (higher = more flux/activation; lower = inhibition) at 10 µM;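 active means thallium flux slope and its plate-corrected score both differing from the plate sample mean at a set confidence after two filtering rounds, in either direction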;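 further: slope of fluorescence scaled to starting intensity during 10 to 20 s after thallium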
Target sequence (Q9H2X9 whole entry, looked up): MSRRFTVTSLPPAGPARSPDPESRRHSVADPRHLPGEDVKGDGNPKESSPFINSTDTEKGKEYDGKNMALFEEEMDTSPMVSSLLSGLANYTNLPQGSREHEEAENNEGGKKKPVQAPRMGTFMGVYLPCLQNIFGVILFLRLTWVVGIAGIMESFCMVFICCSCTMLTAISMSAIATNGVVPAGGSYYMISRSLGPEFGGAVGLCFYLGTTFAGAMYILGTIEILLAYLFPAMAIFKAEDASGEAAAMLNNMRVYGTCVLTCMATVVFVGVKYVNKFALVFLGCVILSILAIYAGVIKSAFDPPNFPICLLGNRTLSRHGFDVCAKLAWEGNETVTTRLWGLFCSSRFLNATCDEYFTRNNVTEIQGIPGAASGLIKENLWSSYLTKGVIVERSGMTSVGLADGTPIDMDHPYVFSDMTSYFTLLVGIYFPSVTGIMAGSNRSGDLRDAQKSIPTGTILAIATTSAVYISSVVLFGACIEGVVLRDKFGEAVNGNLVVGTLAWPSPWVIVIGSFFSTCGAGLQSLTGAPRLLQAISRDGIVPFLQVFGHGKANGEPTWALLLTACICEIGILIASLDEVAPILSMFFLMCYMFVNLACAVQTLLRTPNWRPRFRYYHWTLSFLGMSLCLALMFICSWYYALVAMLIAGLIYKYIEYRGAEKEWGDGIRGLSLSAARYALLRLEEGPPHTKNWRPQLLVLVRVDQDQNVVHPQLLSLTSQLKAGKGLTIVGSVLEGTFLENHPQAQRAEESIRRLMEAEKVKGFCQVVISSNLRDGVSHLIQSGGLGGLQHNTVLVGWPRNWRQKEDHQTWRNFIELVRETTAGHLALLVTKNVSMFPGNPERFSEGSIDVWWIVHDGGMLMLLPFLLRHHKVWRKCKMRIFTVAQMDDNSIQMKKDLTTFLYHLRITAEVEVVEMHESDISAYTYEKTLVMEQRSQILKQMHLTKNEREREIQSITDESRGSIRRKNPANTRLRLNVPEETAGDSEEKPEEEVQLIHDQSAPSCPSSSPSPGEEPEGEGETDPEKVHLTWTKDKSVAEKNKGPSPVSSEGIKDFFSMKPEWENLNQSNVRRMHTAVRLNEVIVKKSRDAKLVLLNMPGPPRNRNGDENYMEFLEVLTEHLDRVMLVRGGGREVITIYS
WT yeast gro inh – growth inhibition of WT yeast, mitochondrial fusion screen. mitochondrial fusion phenotypic screen, WT strain. AID 1362. hit rate 2.1% among 190,000. inhibition, % at 10 µM; in the data active means inhibition above about 58%; tested in S. cerevisiae
RAM network inh – yeast RAM network inhibition | S. cerevisiae dse1pr::URA3 reporter, 5-FOA growth OD615, 2 d; analog-sensitive cbk1-as2 kinase mutant strain | inhibition, % at 50 µM | hit rate 1.8% among 190,000;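 active means inhibition above a set limit, 3 SD over mean compound inhibition, cut at about 8.4% in these data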;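 further: inhibition rescues growth on 5-FOA so higher OD means more RAM inhibition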
Each line names hits and unclear results; the compound was inactive in the other large screens. This is a sample that favours compounds with a hit; in the whole collection about 5.5% have one here.

O=C(Nc1ccccc1)c1nc2ccccc2s1	none
Nc1c(Nc2ccccc2)c2ccccc2oc1=O	BB579 growth dn 48, RAM network inh 9.8
O=C(NCc1ccccc1)C1(c2cccc(F)c2)CCCC1	none (no result: BB579 growth dn, Yeast life ext)
CCCCCCn1c(=O)[nH]c2nc3cc(N)ccc3nc2c1=O	none
CC(=O)c1ccc(-n2nnnc2SCC(=O)Nc2cccc(NC(=O)c3ccco3)c2)cc1	WT yeast gro inh 73
COc1ccc(CN2CCN(CCC(C)C)C(CCO)C2)cc1Cn1cncn1 (configuration not stated)	none (no result: BB579 growth dn, Yeast life ext)
Cc1ccc(-c2noc(CCC(=O)N(C)c3ccccc3C)n2)cc1	none
CCOC(=O)CCSCC(=O)N1N=C(c2cccs2)CC1c1ccc(C)cc1 (configuration not stated)	RAM network inh 9.3
Cc1cccc2sc(N(CCCN(C)C)C(=O)c3sc4ccccc4c3Cl)nc12	WT yeast gro inh 88
CCN1CCN(C(=O)NCc2ccccc2)CC1	none (no result: BB579 growth dn, Yeast life ext, WT yeast gro inh, RAM network inh)
Cc1ccc(-c2cc(C(=O)N/N=C/C(Br)=C/c3ccccc3)n[nH]2)o1	WT yeast gro inh 60.7 (no result: BB579 growth dn, Yeast life ext)
Cc1nn(CC(=O)c2cccc(Cl)c2)c(C)c1[N+](=O)[O-]	none (no result: BB579 growth dn, Yeast life ext)
CCOc1ccc(NC(=S)N2CCc3cc(OC)c(OC)cc3C2COc2ccc3c(C)cc(=O)oc3c2)cc1 (configuration not stated)	RAM network inh 9.9
c1csc(-c2nc3c4ccccc4c4ccccc4c3[nH]2)c1	WT yeast gro inh 80 (no result: Yeast life ext)
CC1CCCN(C(=O)Cc2cn(Cc3cccc(Cl)c3)c3ccccc23)C1 (configuration not stated)	WT yeast gro inh 73
CC1(C)Cc2c(c(N3CCCC3)nc3sc4c(N5CCNCC5)ncnc4c23)CO1	none (no result: BB579 growth dn, Yeast life ext, WT yeast gro inh, RAM network inh)
Cc1ccc2occ(/C=N/NC(=O)[C@@H](N)Cc3ccccc3)c(=O)c2c1	none (no result: BB579 growth dn, Yeast life ext, WT yeast gro inh, RAM network inh)
O=C(O)CCC(=O)NNC(=O)c1cccs1	none (no result: BB579 growth dn, Yeast life ext)
COc1ccc(C2CC(c3cccs3)=NN2C(=O)c2ccc(Br)o2)cc1 (configuration not stated)	WT yeast gro inh 64
Fc1cccc(/C=N/Nc2ccc3ccccc3n2)c1	none (no result: BB579 growth dn, Yeast life ext)
CC[C@@H]1CC=C[C@H]2[C@H]1C(=O)N(Cc1ccccc1)[C@H]2c1ccc2ccccc2c1	none (no result: BB579 growth dn, Yeast life ext, WT yeast gro inh, RAM network inh)
O=C(CCc1c[nH]c2ccccc12)N1CCN(c2ccc(O)cc2)CC1	none (no result: BB579 growth dn, Yeast life ext)
Cc1[nH]n(-c2ccccc2)c(=O)c1/C=N/NC(=O)c1cccc([N+](=O)[O-])c1	none (no result: Cl transport mod)
CN(C)CCCN(C(=O)COc1ccc(Cl)cc1)c1nc2ccc(F)cc2s1	WT yeast gro inh 61 (no result: BB579 growth dn, Yeast life ext)
O=C(COc1ccccc1/C=C1\SC(=O)NC1=O)Nc1ccccc1	Cl transport mod -4.5 (no result: BB579 growth dn, Yeast life ext)
Cc1c(N2C(=O)CSC2c2ccc(F)cc2)c(=O)n(-c2ccccc2)n1C (configuration not stated)	none (no result: BB579 growth dn, Yeast life ext, WT yeast gro inh, RAM network inh)
CC(NC(=O)COC(=O)/C=C/c1cccc(C(F)(F)F)c1)c1ccccc1 (configuration not stated)	none
O=C1C2C3C=CC(CO)(O3)C2C(=O)N1c1ccccc1-c1ccccc1 (configuration not stated)	WT yeast gro inh 69
Cc1nnc(C)n1/N=C/c1cc(Br)cc(Br)c1O	BB579 growth dn 99.8 (no result: Cl transport mod)
Cc1ccc(C(=O)NCc2ccc(N3CCN(C(=O)OC(C)(C)C)CC3)cc2)cc1	WT yeast gro inh 61
Cc1cccnc1NC(=O)c1c(O)c2ccccc2n(C)c1=O	none
O=C(Nc1ccccc1)c1ccc(-c2ccc(Br)cc2)o1	WT yeast gro inh 74 (no result: Yeast life ext)
O=C(NC(=S)NC(=O)c1ccccc1F)c1ccccc1F	none
COc1c(OC)c(O)c2c(=O)c(O)c(-c3ccccc3)oc2c1OC	Cl transport mod 52 (no result: BB579 growth dn, Yeast life ext)
O=C(c1cc(C2CC2)nc2ccc(Br)cc12)N1N=C(C(F)F)CC1(O)C(F)F (configuration not stated)	WT yeast gro inh 74 (no result: Yeast life ext)
Cc1c(N(C(=O)Nc2ccccc2)C2=NCC(C)S2)c(=O)n(-c2ccccc2)n1C (configuration not stated)	WT yeast gro inh 82
COc1ccc(C2C=C(C34CC5CC(CC(C5)C3)C4)NC(=S)N2)cc1 (configuration not stated)	WT yeast gro inh 69.8
O=C(COc1ccccc1)Nc1ccc(OC(F)(F)C(F)F)c(NC(=O)COc2ccccc2)c1	RAM network inh 9.8
On1c2c(c3c4nonc4ccc31)CCCC2	WT yeast gro inh 74 (no result: Yeast life ext)
c1cncc(-c2nc(NCC3COc4ccccc4O3)c3ccccc3n2)c1 (configuration not stated)	WT yeast gro inh 67
Cc1ccc(N(C(=O)Nc2ccccc2)C2=NCC(C)S2)cc1 (configuration not stated)	none
Cc1cccc(OCCCN2C(=O)C(=O)c3cc(C)ccc32)c1	none (no result: BB579 growth dn, Yeast life ext)
O=C(CSc1nncs1)Nc1ccc(Cl)cn1	none
NNC(=O)c1ccc(CSc2cccc3cccnc23)cc1	none (no result: BB579 growth dn, Yeast life ext)
Cc1nc(N2CCN(C(=O)c3ccco3)CC2)c2c3c(sc2n1)CCC3	none
Cc1cccc(CSc2cccc3cccnc23)c1	BB579 growth dn 96, Cl transport mod 19
CC(=O)Oc1ccc2c(=O)c(/C=N/c3cc(=O)[nH]c(=S)[nH]3)coc2c1	none (no result: BB579 growth dn, Yeast life ext, WT yeast gro inh, RAM network inh)
Cc1nn(-c2ccccc2)c2sc(C(=O)O)cc12	BB579 growth dn 50
Cc1nc(-c2cccc(NS(=O)(=O)c3ccccc3)c2)cs1	none
Cc1ccc(C2c3sc(=O)[nH]c3SC3C(=O)NC(=O)C32)cc1 (configuration not stated)	Cl transport mod -6.8
Cc1cccc(-n2cnc3cc([N+](=O)[O-])ccc32)c1	none
O=C(CSc1nc2ccccc2n1CCc1ccccc1)NC1CC1	none
CCSc1nc(C2CC2)cc(-c2cccs2)c1C#N	none (no result: Cl transport mod)
Cc1cccn2c(=O)c(C=NCc3ccco3)c(Nc3ccc(SC(F)F)cc3)nc12	WT yeast gro inh 83.3
Cc1cc(C)nc(N2CCC(C(=O)N3CCN(c4cc(Cl)ccc4C)CC3)CC2)n1	WT yeast gro inh 71.7
CC(C)COP(=O)(OCC(C)C)C(O)c1ccc(N(C)C)cc1 (configuration not stated)	none (no result: BB579 growth dn, Yeast life ext, WT yeast gro inh, RAM network inh)
CCCCCOc1ccc(NC(=O)CSc2cccc3cccnc23)cc1	Cl transport mod 5.4
COc1cc(-c2nc3c(c(C)nn3-c3ccccc3)c3cc(OC)c(OC)cc23)ccc1O	RAM network inh 8.9
C[N+]1(CC(=O)Nc2ccc(F)cc2)CCN(C(=O)c2ccco2)CC1	WT yeast gro inh 67.4
COc1cc(OC)cc(C2=NCCN2)c1	none (no result: BB579 growth dn, Yeast life ext)

Source: PubChem (several laboratories)
